Measurements taken from ChEMBL document CHEMBL1153954, “Promiscuous aggregate-based inhibitors promote enzyme unfolding” (J Med Chem, 2009).
Active and inactive are the calls of the source. No cut-off for these calls is given here.

Key:
[1] = molecular target: AmpC (Escherichia coli) (UniProt Q83TT7); assay: Aggregation based inhibition of Escherichia coli AmpC assessed as increase in deuteration of AmpC peptide fragment spanning 291-322 amino acid sequence after 8 hrs by hydrogen-deuterium exchange mass spectrometry relative to control
Chain of AmpC (Escherichia coli) (Q83TT7 as listed by the source): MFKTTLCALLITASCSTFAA
Method in brief: (§1)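 AmpC β-lactamase diluted from a 215 μM stock (50 mM KPi, pH 7.0) into deuterated 50 mM MOPS in D2O, pH 7.0. Final enzyme was 0.16 μM with 100 μM aggregator (0.5% DMSO) or 16 μM without. Aggregate samples were centrifuged 16000g for 5 min and the pellet kept. Triton X-100 was added to release enzyme. Samples were quenched with ice-cold 0.1% TFA pH 2.5, digested on immobilized pepsin 5 min on ice, then analysed by chilled fast-gradient LC-MS. Deuterium uptake is centroid mass shift versus the undeuterated control, not corrected for back exchange. Ratio is inhibited over uninhibited, from three replicates.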

[2] = molecular target: AmpC (Escherichia coli) (UniProt Q83TT7); assay: Aggregation based inhibition of Escherichia coli AmpC assessed as increase in deuteration of AmpC peptide fragment spanning 8-18 amino acid sequence after 10 mins by hydrogen-deuterium exchange mass spectrometry relative to control; method in brief: as §1
[3] = molecular target: AmpC (Escherichia coli) (UniProt Q83TT7); assay: Aggregation based inhibition of Escherichia coli AmpC assessed as increase in deuteration of AmpC peptide fragment spanning 105-128 amino acid sequence after 1 hr by hydrogen-deuterium exchange mass spectrometry relative to control; method in brief: as §1
[4] = molecular target: AmpC (Escherichia coli) (UniProt Q83TT7); assay: (§2) Aggregation based inhibition of Escherichia coli AmpC assessed as increase in deuteration of AmpC peptide fragment spanning 132-146 amino acid sequence after 8 hrs by hydrogen-deuterium exchange mass spectrometry relative to control; method in brief: as §1
[5] = molecular target: AmpC (Escherichia coli) (UniProt Q83TT7); assay: as §2, with “solvent accessibility” for “increase in deuteration”, “by measuring ratio of side chain surface area to random coil values per amino acid reside” for “after 8 hrs”; parameters: scale not given: the % may be the effect or the level left
Method in brief: (§3)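 Side-chain solvent accessibility per peptide was calculated from the structure with a 1.4 Å probe radius and default atomic radii and solvation parameters. Each value is the average over residues of the side-chain surface area relative to its random-coil value. Above 50% is exposed; below 20% is buried.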

[6] = molecular target: AmpC (Escherichia coli) (UniProt Q83TT7); assay: (§4) Aggregation based inhibition of Escherichia coli AmpC assessed as solvent accessibility of AmpC peptide fragment spanning 109-128 amino acid sequence by measuring ratio of side chain surface area to random coil values per amino acid reside by hydrogen-deuterium exchange mass spectrometry relative to control; parameters: scale not given: the % may be the effect or the level left; method in brief: as §3
[7] = molecular target: AmpC (Escherichia coli) (UniProt Q83TT7); assay: Aggregation based inhibition of Escherichia coli AmpC assessed as increase in deuteration of AmpC peptide fragment spanning 42-56 amino acid sequence after 10 mins by hydrogen-deuterium exchange mass spectrometry relative to control; method in brief: as §1
[8] = molecular target: AmpC (Escherichia coli) (UniProt Q83TT7); assay: Aggregation based inhibition of Escherichia coli AmpC assessed as increase in deuteration of AmpC peptide fragment spanning 323-332 amino acid sequence after 8 hrs by hydrogen-deuterium exchange mass spectrometry relative to control; method in brief: as §1
[9] = molecular target: AmpC (Escherichia coli) (UniProt Q83TT7); assay: Aggregation based inhibition of Escherichia coli AmpC assessed as increase in deuteration of AmpC peptide fragment spanning 323-332 amino acid sequence after 1 hr by hydrogen-deuterium exchange mass spectrometry relative to control; method in brief: as §1
[10] = molecular target: AmpC (Escherichia coli) (UniProt Q83TT7); assay: Aggregation based inhibition of Escherichia coli AmpC assessed as increase in deuteration of AmpC peptide fragment spanning 243-250 amino acid sequence after 8 hrs by hydrogen-deuterium exchange mass spectrometry relative to control; method in brief: as §1
[11] = molecular target: AmpC (Escherichia coli) (UniProt Q83TT7); assay: as §4, with “8-18” for “109-128”; parameters: scale not given: the % may be the effect or the level left; method in brief: as §3
[12] = molecular target: AmpC (Escherichia coli) (UniProt Q83TT7); assay: Aggregation based inhibition of Escherichia coli AmpC assessed as increase in deuteration of AmpC peptide fragment spanning 323-332 amino acid sequence after 10 mins by hydrogen-deuterium exchange mass spectrometry relative to control; method in brief: as §1
[13] = molecular target: AmpC (Escherichia coli) (UniProt Q83TT7); assay: Aggregation based inhibition of Escherichia coli AmpC assessed as increase in deuteration of AmpC peptide fragment spanning 271-289 amino acid sequence after 1 hr by hydrogen-deuterium exchange mass spectrometry relative to control; method in brief: as §1
[14] = molecular target: AmpC (Escherichia coli) (UniProt Q83TT7); assay: as §4, with “271-289” for “109-128”; parameters: scale not given: the % may be the effect or the level left; method in brief: as §3
[15] = molecular target: AmpC (Escherichia coli) (UniProt Q83TT7); assay: Aggregation based inhibition of Escherichia coli AmpC assessed as increase in deuteration of AmpC peptide fragment spanning 42-56 amino acid sequence after 1 hr by hydrogen-deuterium exchange mass spectrometry relative to control; method in brief: as §1
[16] = molecular target: AmpC (Escherichia coli) (UniProt Q83TT7); assay: Aggregation based inhibition of Escherichia coli AmpC assessed as increase in deuteration of AmpC peptide fragment spanning 109-128 amino acid sequence after 1 hr by hydrogen-deuterium exchange mass spectrometry relative to control; method in brief: as §1
[17] = molecular target: AmpC (Escherichia coli) (UniProt Q83TT7); assay: Aggregation based inhibition of Escherichia coli AmpC assessed as increase in deuteration of AmpC peptide fragment spanning 291-322 amino acid sequence after 10 mins by hydrogen-deuterium exchange mass spectrometry relative to control; method in brief: as §1
[18] = molecular target: AmpC (Escherichia coli) (UniProt Q83TT7); assay: Aggregation based inhibition of Escherichia coli AmpC assessed as increase in deuteration of AmpC peptide fragment spanning 42-56 amino acid sequence after 8 hrs by hydrogen-deuterium exchange mass spectrometry relative to control; method in brief: as §1
[19] = molecular target: AmpC (Escherichia coli) (UniProt Q83TT7); assay: as §4, with “291-322” for “109-128”; parameters: scale not given: the % may be the effect or the level left; method in brief: as §3
[20] = molecular target: AmpC (Escherichia coli) (UniProt Q83TT7); assay: as §4, with “42-56” for “109-128”; parameters: scale not given: the % may be the effect or the level left; method in brief: as §3
[21] = molecular target: AmpC (Escherichia coli) (UniProt Q83TT7); assay: Aggregation based inhibition of Escherichia coli AmpC assessed as increase in deuteration of AmpC peptide fragment spanning 336-350 amino acid sequence after 8 hrs by hydrogen-deuterium exchange mass spectrometry relative to control; method in brief: as §1
[22] = molecular target: AmpC (Escherichia coli) (UniProt Q83TT7); assay: as §4, with “323-332” for “109-128”; parameters: scale not given: the % may be the effect or the level left; method in brief: as §3
[23] = molecular target: AmpC (Escherichia coli) (UniProt Q83TT7); assay: Aggregation based inhibition of Escherichia coli AmpC assessed as increase in deuteration of AmpC peptide fragment spanning 105-128 amino acid sequence after 8 hrs by hydrogen-deuterium exchange mass spectrometry relative to control; method in brief: as §1
[24] = molecular target: AmpC (Escherichia coli) (UniProt Q83TT7); assay: Aggregation based inhibition of Escherichia coli AmpC assessed as increase in deuteration of AmpC peptide fragment spanning 271-289 amino acid sequence after 10 mins by hydrogen-deuterium exchange mass spectrometry relative to control; method in brief: as §1
[25] = molecular target: AmpC (Escherichia coli) (UniProt Q83TT7); assay: Aggregation based inhibition of Escherichia coli AmpC assessed as increase in deuteration of AmpC peptide fragment spanning 291-322 amino acid sequence after 1 hr by hydrogen-deuterium exchange mass spectrometry relative to control; method in brief: as §1
[26] = molecular target: AmpC (Escherichia coli) (UniProt Q83TT7); assay: Aggregation based inhibition of Escherichia coli AmpC assessed as increase in deuteration of AmpC peptide fragment spanning 8-18 amino acid sequence after 1 hr by hydrogen-deuterium exchange mass spectrometry relative to control; method in brief: as §1
[27] = molecular target: AmpC (Escherichia coli) (UniProt Q83TT7); assay: as §4, with “243-250” for “109-128”; parameters: scale not given: the % may be the effect or the level left; method in brief: as §3
[28] = molecular target: AmpC (Escherichia coli) (UniProt Q83TT7); assay: Inhibition of Escherichia coli AmpC assessed as induction of protein unfolding measured by trypsin mediated degradation of compound-AmpC enzyme complex at 100 uM after 4 hrs by gel electrophoresis
Method in brief: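 AmpC (0.5 μM) was preincubated 5 min with or without 100 μM aggregator in 50 mM KPi, pH 7.0, 1% DMSO final. Trypsin (0.01 or 0.025 mg/mL) was then added, and digestion ran at room temperature for 0, 15, 30 min, 1 h or 4 h. Samples were boiled in DTT-containing loading buffer and the AmpC band was followed by SDS-PAGE.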

[29] = molecular target: AmpC (Escherichia coli) (UniProt Q83TT7); assay: Aggregation based inhibition of Escherichia coli AmpC assessed as increase in deuteration of AmpC peptide fragment spanning 132-146 amino acid sequence after 1 hr by hydrogen-deuterium exchange mass spectrometry relative to control; method in brief: as §1
[30] = molecular target: AmpC (Escherichia coli) (UniProt Q83TT7); assay: Aggregation based inhibition of Escherichia coli AmpC assessed as increase in deuteration of AmpC peptide fragment spanning 109-128 amino acid sequence after 10 mins by hydrogen-deuterium exchange mass spectrometry relative to control; method in brief: as §1
[31] = molecular target: AmpC (Escherichia coli) (UniProt Q83TT7); assay: Aggregation based inhibition of Escherichia coli AmpC assessed as increase in deuteration of AmpC peptide fragment spanning 109-128 amino acid sequence after 8 hrs by hydrogen-deuterium exchange mass spectrometry relative to control; method in brief: as §1
[32] = molecular target: AmpC (Escherichia coli) (UniProt Q83TT7); assay: as §4, with “105-128” for “109-128”; parameters: scale not given: the % may be the effect or the level left; method in brief: as §3
[33] = molecular target: AmpC (Escherichia coli) (UniProt Q83TT7); assay: Aggregation based inhibition of Escherichia coli AmpC assessed as increase in deuteration of AmpC peptide fragment spanning 243-250 amino acid sequence after 10 mins by hydrogen-deuterium exchange mass spectrometry relative to control; method in brief: as §1
[34] = molecular target: AmpC (Escherichia coli) (UniProt Q83TT7); assay: Aggregation based inhibition of Escherichia coli AmpC assessed as increase in deuteration of AmpC peptide fragment spanning 8-18 amino acid sequence after 8 hrs by hydrogen-deuterium exchange mass spectrometry relative to control; method in brief: as §1
[35] = molecular target: AmpC (Escherichia coli) (UniProt Q83TT7); assay: Aggregation based inhibition of Escherichia coli AmpC assessed as increase in deuteration of AmpC peptide fragment spanning 271-289 amino acid sequence after 8 hrs by hydrogen-deuterium exchange mass spectrometry relative to control; method in brief: as §1
[36] = molecular target: AmpC (Escherichia coli) (UniProt Q83TT7); assay: as §4, with “336-350” for “109-128”; parameters: scale not given: the % may be the effect or the level left; method in brief: as §3
[37] = molecular target: AmpC (Escherichia coli) (UniProt Q83TT7); assay: Aggregation based inhibition of Escherichia coli AmpC assessed as increase in deuteration of AmpC peptide fragment spanning 105-128 amino acid sequence after 10 mins by hydrogen-deuterium exchange mass spectrometry relative to control; method in brief: as §1
[38] = molecular target: AmpC (Escherichia coli) (UniProt Q83TT7); assay: Aggregation based inhibition of Escherichia coli AmpC assessed as increase in deuteration of AmpC peptide fragment spanning 336-350 amino acid sequence after 10 mins by hydrogen-deuterium exchange mass spectrometry relative to control; method in brief: as §1
[39] = molecular target: AmpC (Escherichia coli) (UniProt Q83TT7); assay: Aggregation based inhibition of Escherichia coli AmpC assessed as increase in deuteration of AmpC peptide fragment spanning 132-146 amino acid sequence after 10 mins by hydrogen-deuterium exchange mass spectrometry relative to control; method in brief: as §1
[40] = molecular target: AmpC (Escherichia coli) (UniProt Q83TT7); assay: Aggregation based inhibition of Escherichia coli AmpC assessed as increase in deuteration of AmpC peptide fragment spanning 336-350 amino acid sequence after 1 hr by hydrogen-deuterium exchange mass spectrometry relative to control; method in brief: as §1

CC(=O)c1c(O)c(C)c(O)c(Cc2c(O)c3c(c(C(=O)/C=C/c4ccccc4)c2O)OC(C)(C)C=C3)c1O
fold change (FC) [1]: 1.8
fold change (FC) [2]: 1.3
fold change (FC) [3]: 2.6
fold change (FC) [4]: 3.4
Activity [5]: 34.8%
Activity [6]: 36.9%
fold change (FC) [7]: 1.9
fold change (FC) [8]: 2.7
fold change (FC) [9]: 3
fold change (FC) [10]: 1.7
Activity [11]: 35.7%
fold change (FC) [12]: 1.3
fold change (FC) [13]: 2.6
Activity [14]: 40.7%
fold change (FC) [15]: 2.7
fold change (FC) [16]: 2.5
fold change (FC) [17]: 1.6
fold change (FC) [18]: 1.8
Activity [19]: 22.3%
Activity [20]: 44.7%
fold change (FC) [21]: 2
Activity [22]: 11.8%
fold change (FC) [23]: 1.8
fold change (FC) [24]: 1.4
fold change (FC) [25]: 2.5
fold change (FC) [26]: 2.3
Activity [27]: 20.7%
Activity [28]: Active
fold change (FC) [29]: 4.2
fold change (FC) [30]: 1.5
fold change (FC) [31]: 1.6
Activity [32]: 31.3%
fold change (FC) [33]: 1.2
fold change (FC) [34]: 2.5
fold change (FC) [35]: 1.4
Activity [36]: 21.6%
fold change (FC) [37]: 1.6
fold change (FC) [38]: 1.7
fold change (FC) [39]: 2.6
fold change (FC) [40]: 3.7
